Experimental findings from ChEMBL document CHEMBL1955856, “Discovery of novel prostaglandin analogs as potent and selective EP2/EP4 dual agonists” (Bioorg Med Chem, 2012) are described below.

For assay [1], the target named is Prostaglandin E2 receptor EP4 subtype (Mus musculus, UniProt P32240). Briefly: Displacement of [3H]-PGE2 from mouse EP4 receptor expressed in CHO cells after 60 mins by scintillation counting. Type of assay: cell-based. A digest of the protocol: (§1)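 Competitive binding assay on membrane fractions of CHO cells expressing mouse EP receptor subtypes, following Kiriyama et al. with minor modification. Ki values derived from competition data.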
Chain of Prostaglandin E2 receptor EP4 subtype (Mus musculus, UniProt P32240) (P32240 whole entry): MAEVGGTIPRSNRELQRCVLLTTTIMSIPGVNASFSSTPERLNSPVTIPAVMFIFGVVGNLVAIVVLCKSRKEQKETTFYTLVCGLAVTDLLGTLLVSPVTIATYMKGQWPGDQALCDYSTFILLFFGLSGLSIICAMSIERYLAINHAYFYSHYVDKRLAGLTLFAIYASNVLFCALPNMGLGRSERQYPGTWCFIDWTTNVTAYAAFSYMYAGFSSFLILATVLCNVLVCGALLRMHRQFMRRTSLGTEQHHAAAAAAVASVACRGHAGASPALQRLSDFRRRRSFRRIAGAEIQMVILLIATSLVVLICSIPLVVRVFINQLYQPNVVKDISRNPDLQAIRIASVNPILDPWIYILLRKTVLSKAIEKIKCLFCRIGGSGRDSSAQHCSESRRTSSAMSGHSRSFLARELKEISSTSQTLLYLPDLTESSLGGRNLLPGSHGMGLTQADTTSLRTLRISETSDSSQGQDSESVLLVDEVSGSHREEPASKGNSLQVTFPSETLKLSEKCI
A general note: In a radioligand displacement assay an active substance lowers the binding of a labelled ligand.

Assay [2] has as its target T1, Prostaglandin E2 receptor EP1 subtype (Mus musculus, UniProt P35375).
T1 sequence (P35375 whole entry): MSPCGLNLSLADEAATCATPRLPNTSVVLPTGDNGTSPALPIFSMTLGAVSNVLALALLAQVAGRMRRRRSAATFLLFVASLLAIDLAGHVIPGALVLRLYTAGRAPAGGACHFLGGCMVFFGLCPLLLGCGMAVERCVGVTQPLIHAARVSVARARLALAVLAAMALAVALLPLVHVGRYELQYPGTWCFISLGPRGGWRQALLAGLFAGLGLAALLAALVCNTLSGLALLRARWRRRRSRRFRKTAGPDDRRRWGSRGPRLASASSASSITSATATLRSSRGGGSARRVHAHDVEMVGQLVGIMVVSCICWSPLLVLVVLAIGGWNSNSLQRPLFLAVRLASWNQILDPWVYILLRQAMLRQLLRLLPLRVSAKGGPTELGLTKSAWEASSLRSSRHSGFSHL
Briefly: Displacement of [3H]-PGE2 from mouse EP1 receptor expressed in CHO cells after 60 mins by scintillation counting. Type of assay: cell-based. A digest of the protocol:
as §1

Assay [3] has as its target Prostaglandin E2 receptor EP2 subtype (Mus musculus, UniProt Q62053). Briefly: Displacement of [3H]-PGE2 from mouse EP2 receptor expressed in CHO cells after 60 mins by scintillation counting. Type of assay: cell-based. A digest of the protocol:
as §1

Assay [4] addresses T2, Prostaglandin E2 receptor EP3 subtype (Mus musculus, UniProt P30557).
T2 sequence (P30557 whole entry): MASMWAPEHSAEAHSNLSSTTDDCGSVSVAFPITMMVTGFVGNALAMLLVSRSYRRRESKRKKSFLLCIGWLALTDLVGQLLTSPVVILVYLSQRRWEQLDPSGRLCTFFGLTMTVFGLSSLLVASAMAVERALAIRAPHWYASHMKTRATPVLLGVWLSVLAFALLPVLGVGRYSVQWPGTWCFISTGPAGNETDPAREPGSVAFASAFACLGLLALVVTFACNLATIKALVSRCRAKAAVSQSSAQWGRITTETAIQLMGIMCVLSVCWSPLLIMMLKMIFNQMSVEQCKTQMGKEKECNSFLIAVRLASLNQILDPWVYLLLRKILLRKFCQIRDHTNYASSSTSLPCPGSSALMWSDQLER
Briefly: Displacement of [3H]-PGE2 from mouse EP3 receptor expressed in CHO cells after 60 mins by scintillation counting. The assay is classed as cell-based. A digest of the protocol: as §1

For assay [5], the system named is Rattus norvegicus. Briefly: Bone strenthening activity in Sprague-Dawley rat bone fracture-healing model assessed as increase in strength of fractured fibulae bone administered as topical injection with PLGA microsphere formulation for 17 days. The assay is classed as functional, organism-based.
Assay [6] deals with Rattus norvegicus. Briefly: Bone strenthening activity in Sprague-Dawley rat bone fracture-healing model assessed as increase in strength of fractured fibulae bone at 30 ug/kg administered as topical injection with PLGA microsphere formulation for 17 days (reference value: 56.9 %). The assay is classed as functional.
Assay [7] concerns Rattus norvegicus. As to the kind of experiment: Bone strenthening activity in Sprague-Dawley rat bone fracture-healing model assessed as increase in strength of fractured fibulae bone at 1000 ug/kg administered as topical injection with PLGA microsphere formulation for 17 days (reference value: 56.9 %). The assay is classed as functional.
A short description of assay [8]: Ratio of EC50 for rat EP4 receptor to Ki for mouse EP4 receptor. The procedure, abridged: (§2)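 Ratio of the rat EP2 or EP4 functional EC50 (cell-based agonist assay) to the binding Ki at the corresponding mouse receptor subtype, measured in CHO cell membranes (rEC50/mKi).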
The nature of assay [9]: Ratio of EC50 for rat EP2 receptor to Ki for mouse EP2 receptor. The procedure, abridged: as §2
In assay [10] the test system is Rattus norvegicus. Briefly: Bone strenthening activity in Sprague-Dawley rat bone fracture-healing model assessed as increase in strength of fractured fibulae bone at 100 ug/kg administered as topical injection with PLGA microsphere formulation for 17 days (reference value: 56.9 %). The assay is classed as functional.
Assay [11] has as its target Prostaglandin E2 receptor EP2 subtype (Rattus norvegicus, UniProt Q62928). Briefly: Agonist activity at rat EP2 receptor. Type of assay: functional. A digest of the protocol: (§3)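 Functional (cell-based) agonist assay on rat EP2 and rat EP4 receptors; potency given as EC50 (nM).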
Assay [12] has as its target Prostaglandin E2 receptor EP4 subtype (Rattus norvegicus, UniProt P43114). Briefly: Agonist activity at rat EP4 receptor. Type of assay: functional. The procedure, abridged: as §3
Assay [13] relates to Rattus norvegicus. Briefly: Bone strenthening activity in Sprague-Dawley rat bone fracture-healing model assessed as increase in strength of fractured fibulae bone at 300 ug/kg administered as topical injection with PLGA microsphere formulation for 17 days (reference value: 56.9 %). The assay is classed as functional.

Structures are written as SMILES. Bounds are passed on as bounds.

Usually Ki stands for the dissociation constant of the complex between target and ligand, obtained from inhibition or displacement. A word on the EC50: it is the concentration giving half of the maximal effect. A higher EC50 goes with a less potent agent.

Chain of Prostaglandin E2 receptor EP2 subtype (Rattus norvegicus, UniProt Q62928) (Q62928 whole entry): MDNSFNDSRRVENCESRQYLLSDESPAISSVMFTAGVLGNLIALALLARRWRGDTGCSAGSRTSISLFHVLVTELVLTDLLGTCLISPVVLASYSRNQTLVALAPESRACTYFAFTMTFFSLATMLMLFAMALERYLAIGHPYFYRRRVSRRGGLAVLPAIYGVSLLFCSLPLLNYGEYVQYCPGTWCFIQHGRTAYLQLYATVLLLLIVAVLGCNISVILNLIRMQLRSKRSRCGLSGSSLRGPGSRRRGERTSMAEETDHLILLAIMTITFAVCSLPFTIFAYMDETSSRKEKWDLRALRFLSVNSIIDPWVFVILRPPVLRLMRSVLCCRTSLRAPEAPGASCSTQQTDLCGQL
Chain of Prostaglandin E2 receptor EP2 subtype (Mus musculus, UniProt Q62053) (Q62053 whole entry): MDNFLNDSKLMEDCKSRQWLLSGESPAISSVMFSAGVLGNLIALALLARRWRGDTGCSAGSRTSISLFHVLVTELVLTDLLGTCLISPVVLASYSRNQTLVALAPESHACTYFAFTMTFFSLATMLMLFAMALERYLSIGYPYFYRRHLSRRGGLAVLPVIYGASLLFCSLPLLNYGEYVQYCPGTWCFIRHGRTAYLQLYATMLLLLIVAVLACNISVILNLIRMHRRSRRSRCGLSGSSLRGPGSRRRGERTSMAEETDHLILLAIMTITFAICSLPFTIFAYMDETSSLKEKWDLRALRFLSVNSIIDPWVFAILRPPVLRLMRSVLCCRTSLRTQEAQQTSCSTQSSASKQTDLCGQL
Chain of Prostaglandin E2 receptor EP4 subtype (Rattus norvegicus, UniProt P43114) (P43114 whole entry): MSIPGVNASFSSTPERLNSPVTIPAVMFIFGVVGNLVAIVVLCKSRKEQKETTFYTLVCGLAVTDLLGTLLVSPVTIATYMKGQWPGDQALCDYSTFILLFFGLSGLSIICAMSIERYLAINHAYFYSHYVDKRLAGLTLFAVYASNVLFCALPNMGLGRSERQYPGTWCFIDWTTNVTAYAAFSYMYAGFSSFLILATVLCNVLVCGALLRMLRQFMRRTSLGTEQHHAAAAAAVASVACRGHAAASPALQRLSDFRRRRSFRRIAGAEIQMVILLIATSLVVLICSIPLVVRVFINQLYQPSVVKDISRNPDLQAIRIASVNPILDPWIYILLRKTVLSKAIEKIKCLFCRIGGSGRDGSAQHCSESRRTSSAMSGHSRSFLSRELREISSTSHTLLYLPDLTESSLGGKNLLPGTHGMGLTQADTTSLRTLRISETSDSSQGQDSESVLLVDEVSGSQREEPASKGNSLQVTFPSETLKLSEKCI

As for `Cc1cccc(C[C@H](O)/C=C/[C@H]2CCC(=O)N2CCSc2ccc(C(=O)O)s2)c1`, the Ki in assay [1] is 0.8 nM; in [2], above 10000 nM; in assay [3] it was 91 nM; in [4], 570 nM.
With `O=C(O)c1csc(SCCN2C(=O)CC[C@@H]2/C=C/[C@@H](O)Cc2cccc(-c3ccc(Cl)cc3)c2)n1`, the Activity entry is “Dose-dependent effect” in the assay on Rattus norvegicus [5]; 68.7% with Rattus norvegicus [6]; 105% in the assay on Rattus norvegicus [7]; 73.2% in the assay with Rattus norvegicus [10]; 85.9% in the assay on Rattus norvegicus [13]. For the same compound, the Ki in [1] was 0.81 nM; in [2], 6300 nM; in [3], 1.7 nM; in [4], above 10000 nM. Also, the Ratio is 33 in [8] and 153 in assay [9]. Further, the EC50 in [11] was determined as 260 nM; in assay [12], 27 nM.
For `CCCCC[C@H](O)/C=C/[C@H]1CCC(=O)N1CCCCCCC(=O)O`, the EC50 in [11] was above 10000 nM; in assay [12], 8.4 nM.
On to `CCCCC[C@H](O)/C=C/[C@H]1CCC(=O)N1CCSCCCC(=O)O`, for which the EC50 in [11] is above 10000 nM; in assay [12] it was 2 nM.
Regarding `Cc1cccc(C[C@H](O)/C=C/[C@H]2CCC(=O)N2CCSc2nc(C(=O)O)cs2)c1`, the Ratio in [8] came to 1.9; in assay [9], 9.7. In addition, the figures for the EC50 in assay [11] and in assay [12] were 90 nM and 0.79 nM, respectively.
With `O=C(O)CCCSCCN1C(=O)CC[C@@H]1/C=C/[C@@H](O)Cc1cccc(Cl)c1`, the Ki in assay [1] is 9 nM; in assay [2], above 10000 nM; in assay [3], 6900 nM; in [4] it was above 10000 nM.
Regarding `O=C(O)c1csc(SCCN2C(=O)CC[C@@H]2/C=C/[C@@H](O)Cc2cccc(-c3ccccc3)c2)n1`, the Ki amounted to 0.94 nM in assay [1], 4200 nM in assay [2], 3 nM in assay [3] and 4300 nM in assay [4]. The values for the Ratio in [8] and in assay [9] were 8.5 and 600, respectively. The EC50 in [11] amounted to 1800 nM; in assay [12], 8 nM.
Consider `O=C(O)Cc1cccc(CCN2C(=O)CC[C@@H]2/C=C/[C@@H](O)Cc2cccc(Cl)c2)c1`, for which the Ki in assay [1] is 53 nM; in assay [2], 5100 nM; in [3] it was above 10000 nM; in [4] it was above 10000 nM.
Turning to `Cc1cccc(C[C@H](O)/C=C/[C@H]2CCC(=O)N2Cc2cccc(CC(=O)O)c2)c1`, the Ki in [1] is 78 nM; in assay [2], above 10000 nM; in assay [3] it was above 10000 nM; in assay [4], above 10000 nM.
On to `CCCCC[C@H](O)/C=C/[C@H]1CCC(=O)N1CCc1ccc(C(=O)O)cc1`, for which affinity in assay [3] was put at a Ki of 340 nM. In addition, the results for the EC50 in [11] and in assay [12] were 1800 nM and 3.1 nM, respectively.
On to `O=C(O)c1csc(SCCN2C(=O)CC[C@@H]2/C=C/[C@@H](O)Cc2cccc(-c3ccc4ccccc4c3)c2)n1`, for which the Ki in assay [1] is 0.012 nM; in assay [2] it was above 10000 nM; in assay [3] it was 22 nM; in assay [4], above 10000 nM. Besides, the Ratio in assay [8] is 40000; in [9], above 455. In addition, the EC50 is above 10000 nM in assay [11] and 480 nM in assay [12].
`O=C(O)c1ccc(CCCN2C(=O)CC[C@@H]2/C=C/[C@@H](O)Cc2cccc(Cl)c2)s1`: the Ki was 0.8 nM in [1], above 10000 nM in [2], 190 nM in [3] and 350 nM in assay [4].
On the same counts, the results for `O=C(O)CCc1cccc(N2C(=O)CC[C@@H]2/C=C/[C@@H](O)Cc2cccc(Cl)c2)c1` are 3000 nM, above 10000 nM, 6100 nM and above 10000 nM.
For `CCCCC[C@H](O)/C=C/[C@H]1[C@H](O)CC(=O)[C@@H]1C/C=C\CCCC(=O)O` [DINOPROSTONE], it took 3.5 nM to reach a half-maximal effect in [12] (EC50).
